Experimental data taken from ChEMBL document CHEMBL1165991, “Synthesis and in vitro evaluation of novel 1,2,4-triazine derivatives as neuroprotective agents” (Bioorg Med Chem, 2010).
Calls of active or inactive are those of the source. The calls are words filed in the database; no cut-off is given here.

Columns and labels:
[1] = test system: PC-12; experiment: Cytotoxicity against rat differentiated PC12 cells at 0.5 to 20 uM after 24 hrs by MTT assay; type: cell-based; conditions: pc-12, 24 h
Method in brief: (§1)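 PC12 cells grown in DMEM with 10% FBS and penicillin–streptomycin at 37 °C, 5% CO2. Differentiated cells were primed with NGF 50 ng/ml every other day for 6 days; undifferentiated cells had no NGF. Compound 0.5–20 μM without H2O2; MTT read at 24 h. Formazan dissolved in DMSO, A550 as % of control; mean ± S.D., n = 3.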

[2] = test system: PC-12; experiment: Cytotoxicity against rat undifferentiated PC12 cells at 0.5 to 20 uM after 24 hrs by MTT assay; type: cell-based; conditions: pc-12, 24 h; method in brief: as §1
[3] = test system: PC-12; experiment: Neuroprotective activity in rat undifferentiated PC12 cells assessed as protection against H2O2-induced cell death at 10 uM treated 3 hrs before H2O2 challenge measured after 24 hrs by MTT assay relative to control; type: functional
Method in brief: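 Undifferentiated rat PC12 cells, grown in DMEM with 10% FBS and penicillin–streptomycin at 37 °C, 5% CO2, were seeded in 96-well plates. They were pretreated 3 h with compounds (0.5–20 µM), then exposed to H2O2 for 24 h. Viability was read by MTT reduction, formazan dissolved in DMSO, A550, as % of control; mean ± S.D., n = 3.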

[4] = test system: PC-12; experiment: Neuroprotective activity in rat NGF treated differentiated PC12 cells assessed as restoration of H2O2-induced detached from culture plate at 10 uM treated 3 hrs before H2O2 challenge measured after 24 hrs by fluorescence microscopy analysis; type: functional, cell-based
Method in brief: (§2)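 PC12 cells were differentiated with NGF 50 ng/ml for 6 days, pretreated 3 h with compound, then exposed to H2O2 150 μM for 24 h. Morphology was judged by microscopy: cell shape, attachment to the plate surface and inter-neuronal networks.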

[5] = test system: PC-12; experiment: Neuroprotective activity in rat differentiated PC12 cells assessed as protection against H2O2-induced cell death at 10 uM treated 3 hrs before H2O2 challenge measured after 24 hrs by MTT assay relative to control; type: functional
Method in brief: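 Rat PC12 cells grown in DMEM with 10% FBS and penicillin–streptomycin at 37 °C, 5% CO2, then differentiated with NGF (50 ng/ml) every other day for 6 days. Compounds (0.5–20 µM) were added 3 h before H2O2 (150 µM) and kept present for 24 h more. MTT reduction, formazan dissolved in DMSO, A550; % of control cells; mean ± S.D., n = 3.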

[6] = test system: PC-12; experiment: Neuroprotective activity in rat NGF treated differentiated PC12 cells assessed as restoration of H2O2-induced neuronal shape change at 10 uM treated 3 hrs before H2O2 challenge measured after 24 hrs by fluorescence microscopy analysis; type: functional, cell-based; method in brief: as §2
[7] = test system: PC-12; experiment: Neuroprotective activity in differentiated rat PC12 cells assessed as inhibition of H2O2-induced NF-kappaB nucleus accumulation treated 3 hrs before H2O2 challenge measured after 24 hrs by Western blot relative to untreated control; type: functional
Method in brief: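 Differentiated PC12 cells were pretreated 3 h with compound, then given H2O2 150 μM for 24 h. Nuclear protein (20 μg) was run on 12% SDS–PAGE, blotted to PVDF, probed with anti-NF-κB and reprobed for β-actin, with ECL detection. Band densities were taken as a ratio; median of three independent experiments.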

[8] = test system: PC-12; experiment: Neuroprotective activity in differentiated rat PC12 cells assessed as protection against H2O2-induced apoptosis at 10 uM treated 3 hrs before H2O2 challenge measured after 24 hrs by acridine orange/ethidium bromide double staining method; type: functional
Method in brief: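 NGF-differentiated PC12 cells were pretreated with compound, then given H2O2 150 μM for 24 h. Cells were harvested, washed in PBS and set to 10^6/ml, then stained with AO/EB (1:1, final 100 μg/ml). Fluorescence microscopy scored viable, early or late apoptotic, and necrotic nuclei in 10 random fields; three repeats.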

[9] = test system: PC-12; experiment: Neuroprotective activity in rat NGF treated differentiated PC12 cells assessed as restoration of H2O2-induced network changes at 10 uM treated 3 hrs before H2O2 challenge measured after 24 hrs by fluorescence microscopy analysis; type: functional, cell-based; method in brief: as §2
[10] = test system: PC-12; experiment: Neuroprotective activity in differentiated rat PC12 cells assessed as decrease of H2O2-induced cleaved caspase 3 level treated 3 hrs before H2O2 challenge measured after 24 hrs by Western blot relative to untreated control; type: functional
Method in brief: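 PC12 cells grown in DMEM with 10% FBS at 37 °C, 5% CO2, and differentiated with NGF (50 ng/ml) every other day for 6 days. Pretreated 3 h with compound, then H2O2 (150 μM) added with compound for 24 h. Twenty μg protein run on 12% SDS-PAGE and blotted for cleaved caspase-3, reprobed for β-actin. ECL detection, densitometry ratio, median of three independent experiments.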

[11] = test system: PC-12; experiment: Neuroprotective activity in rat differentiated PC12 cells assessed as protection against H2O2-induced cell death at 0.5 to 20 uM treated 3 hrs before H2O2 challenge measured after 24 hrs by MTT assay relative to control; type: functional, cell-based
Method in brief: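 NGF-differentiated PC12 cells (50 ng/ml every other day, 6 days) were pretreated 3 h with compound at 0.5–20 μM, then given H2O2 150 μM with compound for a further 24 h. Viability by MTT: formazan in DMSO, A550, expressed as % of control cells; mean ± S.D., n = 3.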

Compound | Activity [1] | Activity [2] | Activity [3] [%] | Activity [4] | Activity [5] [%] | Activity [6] | fold change (FC) [7] | Activity [8] [%] | Activity [9] | fold change (FC) [10] | Activity [11]
CSc1nnc(-c2ccc(Cl)cc2)c(-c2ccc(Cl)cc2)n1 | Non-toxic | Non-toxic | 88 | Active | 83 | Active | 4.04 | 20 | Active | 4.59 | –
CCCCSc1nnc(-c2ccccc2)c(-c2ccccc2)n1 | – | – | – | – | – | – | – | – | – | – | inactive
CCCSc1nnc(-c2ccc(Cl)cc2)c(-c2ccc(Cl)cc2)n1 | Non-toxic | Non-toxic | 60 | – | 45 | – | 1.89 | 40 | – | 1.92 | –
CCCSc1nnc(-c2ccccc2)c(-c2ccccc2)n1 | – | – | – | inactive | – | inactive | – | – | inactive | – | inactive
CCSc1nnc(-c2ccccc2)c(-c2ccccc2)n1 | Non-toxic | Non-toxic | 59 | – | 54 | – | 1.56 | 45 | – | 1.64 | –
CCSc1nnc(-c2ccc(Cl)cc2)c(-c2ccc(Cl)cc2)n1 | Non-toxic | Non-toxic | 58 | – | – | – | 2 | 40 | – | 2 | –
CCCCSc1nnc(-c2ccc(Cl)cc2)c(-c2ccc(Cl)cc2)n1 | Non-toxic | Non-toxic | 63 | – | 50 | – | 1.78 | 40 | – | 1.83 | –
CSc1nnc(-c2ccccc2)c(-c2ccccc2)n1 | Non-toxic | Non-toxic | 53 | – | 47 | – | 1.79 | 35 | – | 1.91 | –
